Assay results published in ChEMBL document CHEMBL4834453, “Discovery of N-(6-(5-fluoro-2-(piperidin-1-yl)phenyl)pyridazin-3-yl)-1-(tetrahydro-2H-pyran-4-yl)methanesulfonamide as a brain-permeable and metabolically stable kynurenine monooxygenase inhibitor” (Bioorg Med Chem Lett, 2021).
In brackets after ≈: the same amount, converted by molar mass.

Tests used:
[1] = Plasma concentration in cynomolgus monkey at 5 mg/kg, po measured after 2 hrs of administration; assay type: ADME, organism-based, Macaca fascicularis
In short: (§1)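 Cynomolgus monkeys (n=2) dosed orally. Blood and brain collected 2 h after dosing. Plasma (ng/mL) and striatum (ng/g) concentrations measured and the striatum/plasma ratio taken per animal and as the mean. Brain free concentration derived using protein binding ratio.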

[2] = Ratio of drug level in cynomolgus monkey striatum to plasma at 5 mg/kg, po measured after 2 hrs of administration
[3] = Drug uptake in cynomolgus monkey striatum at 5 mg/kg, po measured after 2 hrs of administration; assay type: ADME, organism-based, Macaca fascicularis; conditions: read-out: Drug uptake; in short: as §1
[4] = Half life in mouse; assay type: ADME, organism-based; conditions: in vivo
[5] = Ratio of drug concentration in brain to plasma in mouse at 10 mg/kg, po; assay type: ADME, organism-based; conditions: read-out: BPR
In short: (§2)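 Mouse PK after a single oral dose (2 mg/kg; 10 mg/kg where marked). Plasma concentration given in ng/mL and brain concentration in ng/g tissue. Brain/plasma ratio computed from these. Values given as mean ± spread.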

[6] = Plasma concentration in mouse at 10 mg/kg, po; assay type: ADME, organism-based; conditions: in vivo; in short: as §2
[7] = Clearance in mouse; assay type: ADME, organism-based; conditions: in vivo
[8] = Metabolic stability in rat liver microsomes assessed as intrinsic clearance incubated for 30 mins in presence of NADPH measured per mg protein; assay type: ADME, Microsome; conditions: for microsomal CLint: liver microsomes, read-out: CLH; for CLH: microsomes, 0.5 h
In short: (§3)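 Compound incubated with human or rat hepatic microsomes plus NADPH at 37 °C for 30 min. Intrinsic clearance expressed as μL/min/mg protein.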

[9] = Solubility of the compound at pH 7.4; assay type: physicochemical; conditions: buffer
[10] = Metabolic stability in human liver microsomes assessed as intrinsic clearance incubated for 30 mins in presence of NADPH measured per mg protein; assay type: ADME, Microsome; conditions: for microsomal CLint: liver microsomes, read-out: CLH; in short: as §3
[11] = Drug concentration in mouse brain at 10 mg/kg, po measured per gm of tissue; assay type: ADME, organism-based; conditions: in vivo; in short: as §2
[12] = Glutathione reactivity assessed as dansylatedGSH-compound conjugate formation in presence of human liver microsomes by fluorescence detector based HPLC analysis; assay type: physicochemical
In short: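 Reactive metabolite trapping: compound incubated with dansylated glutathione and human liver microsomes. dGSH-conjugate quantified by HPLC with fluorescence detection and reported in μmol/L.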

[13] = Solubility of the compound at pH 1.2; assay type: physicochemical; conditions: buffer
[14] = Plasma concentration in mouse at 2 mg/kg, po; assay type: ADME, organism-based; conditions: in vivo; in short: as §2
[15] = Drug concentration in mouse brain at 2 mg/kg, po measured per gm of tissue; assay type: ADME, organism-based; conditions: in vivo; in short: as §2
[16] = Ratio of drug concentration in brain to plasma in mouse at 2 mg/kg, po; assay type: ADME, organism-based; conditions: read-out: BPR; in short: as §2

Compound	microsomal CLint [8] [µL/min/mg]	microsomal CLint [10] [µL/min/mg]	Drug metabolism [12] [µmol/mL]	also measured
O=C(O)c1cc(-c2ccc(Cl)c(OC3CC3)c2)ncn1	–	–	–	concentration at 2 h [1]: 15600 ng/mL; Kp at 2 h [2]: 0.004; concentration at 2 h [3]: 64.8 ng/g
Cc1ccc(S(=O)(=O)Nc2ccc(-c3ccccc3N3CCCCC3)nn2)cc1	0.395	1.07	0.000852	half-life [4]: 18 min; Kp [5]: 0.28; Cp [6]: 808 ng/mL; clearance [7]: 67 mL/min/kg; solubility [9]: < 1 µg/mL; Ct [11]: 230 ng/g; solubility [13]: 163 µg/mL (≈ 399 µM)
Cc1ccc(S(=O)(=O)Nc2ccc(-c3c(F)cccc3N3CCCCC3)nn2)cc1	0.339	0.478	0.000637	Cp [14]: 284 ng/mL; Ct [15]: 79 ng/g; Kp [16]: 0.28
Cc1ccc(S(=O)(=O)Nc2ccc(-c3cccc(F)c3N3CCCCC3)nn2)cc1	0.518	0.178	0.000146	–
O=S(=O)(CC1CCCC1)Nc1ccc(-c2cc(F)ccc2N2CCCCC2)nn1	1.6	0.703	0.00049	–
O=S(=O)(CC1CCCCO1)Nc1ccc(-c2cc(F)ccc2N2CCCCC2)nn1 (stereo unspecified)	0.435	0.139	0	–

Second part, led by results:

microsomal CLint [8] [µL/min/mg]	microsomal CLint [10] [µL/min/mg]	Drug metabolism [12] [µmol/mL]	Compound	also measured
–	–	0	COCCCS(=O)(=O)Nc1ccc(-c2cc(F)ccc2N2CCCCC2)nn1	CLH [8]: 0.045 µL/min/mg; CLH ([10]; microsomes, 0.5 h): 0.026 µL/min/mg
< 0.05	0.156	0	CCS(=O)(=O)Nc1ccc(-c2cc(F)ccc2N2CCCCC2)nn1	–
0.265	0.569	0	O=S(=O)(CC(F)(F)F)Nc1ccc(-c2cc(F)ccc2N2CCCCC2)nn1	–
–	0.179	0	COCCS(=O)(=O)Nc1ccc(-c2cc(F)ccc2N2CCCCC2)nn1	CLH [8]: 0.05 µL/min/mg
0.168	0.179	0	CCCS(=O)(=O)Nc1ccc(-c2cc(F)ccc2N2CCCCC2)nn1	–
0.483	0.375	0.00011	CC(C)CS(=O)(=O)Nc1ccc(-c2cc(F)ccc2N2CCCCC2)nn1	–
